Assay results: the array DNA melting data of Ke et al. (doi:10.1101/2024.01.08.574731)

Tests used:
[1] = melting temperature; fluorescence melt of hairpins on a sequencing array, two-state fit, raised by 9.35 °C to match UV melts; conditions: sodium 0.088 M
How it was run: (§1)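 Two-state fits, bootstrapped, provided melting temperature and folding enthalpy from Cy3 fluorescence normalised to pre-quench Cy3 and to control constructs. Library hairpins with annealed Cy3 and quencher oligos were imaged on a sequenced MiSeq flow cell in 50 mM Na-HEPES pH 8.0, 25 mM NaCl, at 2.5 °C intervals up to 60 °C. Four replicates were combined with inverse-variance weighting. A 9.35 °C upward shift was applied to fitted temperatures to match UV melts.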

[2] = folding enthalpy; higher = less favourable; fluorescence melt of hairpins on a sequencing array, two-state fit; conditions: sodium 0.088 M
How it was run: as §1

Row | Sequence | Tm [1] | folding enthalpy [2]
1 | GTCGGCGAAAGCCCGAC ((((((....))).))) | 64.7 °C | -21.9 kcal/mol
2 | CGAACGGAAACGTTTTCG ((((((....)))..))) | 30.4 °C | -16.3 kcal/mol
3 | GCCACTGCGAAAGCAGGC (((..(((....)))))) | 46 °C | -8.9 kcal/mol
4 | GTTGCCGAAAGGCACAAC ((((((....)))..))) | 35.7 °C | -8.02 kcal/mol
5 | GGGACCGGAAACAGTCCC (((((.(....).))))) | 49.4 °C | -34.5 kcal/mol
6 | GATCGAAAGGTCGATC ((((((....)))))) | 47.7 °C | -28.7 kcal/mol
7 | GTCCCATCGAAAGATGAC (((..(((....)))))) | 25.9 °C | -12 kcal/mol
8 | GCCGTGCGAAAGCTGGGC (((..((....))..))) | 59.5 °C | -19.9 kcal/mol
9 | GATCTGCTCTCAGATC ((((((....)))))) | 48.4 °C | -36.6 kcal/mol
10 | GTGCAACGAAAGTTCCAC (((.(((....))).))) | 38.1 °C | -10.3 kcal/mol
11 | GGGTATGGAAACGTACTC (.(((.(....).))).) | 30.7 °C | -13.4 kcal/mol
12 | GACGTGCCGAAAGGCGTC (((..(((....)))))) | 46.8 °C | -13.3 kcal/mol
13 | GTGATGGGAAACCACCAC (((.(((....))).))) | 42.3 °C | -29.7 kcal/mol
14 | GCGGGTCTCCGC ((((....)))) | 67.7 °C | -22.9 kcal/mol
15 | GGTACCGAAAGGTATACC ((((((....)))..))) | 41.4 °C | -15.3 kcal/mol
16 | GATCACGAAGGTGATC ((((((....)))))) | 65.3 °C | -32.7 kcal/mol
17 | GTTTGAACGAAAGTTAAC (((..(((....)))))) | 24.4 °C | -12.3 kcal/mol
18 | GCCTGCGAAAGCAGCGGC ((((((....)))..))) | 61.6 °C | -14 kcal/mol
19 | GATCCCGCCGGGATC ((((((...)))))) | 67.6 °C | -39.7 kcal/mol
20 | GGTATTGAAAAATACC ((((((....)))))) | 49 °C | -38.8 kcal/mol
21 | GATCGAAGTTCGATC ((((((...)))))) | 50.3 °C | -38.4 kcal/mol
22 | GCGGTGCGAAAGCAGTGC ((..(((....)))..)) | 63.6 °C | -23.5 kcal/mol
23 | GTGATTGAAAAATCAC ((((((....)))))) | 51.7 °C | -29.5 kcal/mol
24 | GTAGTACCGAAAGGTTAC (((..(((....)))))) | 29.8 °C | -11.1 kcal/mol

Row | Sequence | Tm [1] | folding enthalpy [2]
25 | GCGTTGCGAAAGCACCGC (((.(((....))).))) | 59.1 °C | -47.7 kcal/mol
26 | GGTGCTGGAAACGGCACC (((((.(....).))))) | 62.9 °C | -45.8 kcal/mol
27 | GTACGTGGAAACACATAC (((.(((....))).))) | 32.7 °C | -22.1 kcal/mol
28 | GATCGCCTGCGCGATC ((((((....)))))) | 67.2 °C | -32 kcal/mol
29 | GCGAGCGCTCGC ((((....)))) | 65 °C | -46.8 kcal/mol
30 | GGCCGCGAAAGCGCTGCC ((((((....)))..))) | 56.5 °C | -18.6 kcal/mol
31 | CGACCGGAAACGGATCG ((((((....))).))) | 48.5 °C | -33.3 kcal/mol
32 | GATCATGGTCATGATC ((((((....)))))) | 51.8 °C | -38 kcal/mol
33 | GTTTAGGGAAACCTAAAC (((((((....))))))) | 52.7 °C | -39.9 kcal/mol
34 | GCGTATGCGAAAGCACGC (((..(((....)))))) | 53.1 °C | -20.9 kcal/mol
35 | GACCATGGAAACACGGTC ((((.((....)).)))) | 42.5 °C | -31.7 kcal/mol
36 | CGGACGGAAACGTCCCG ((((((....))).))) | 50.7 °C | -10.8 kcal/mol
37 | GCCGGCCCGAAAGGGGGC (((..(((....)))))) | 58.3 °C | -11.3 kcal/mol
38 | GATCTACCTGTAGATC ((((((....)))))) | 52.8 °C | -39.4 kcal/mol
39 | GACCCCGGAAACGGAGTC (((.(((....))).))) | 47.2 °C | -31.4 kcal/mol
40 | GCGATTAATCGC ((((....)))) | 56.1 °C | -29.4 kcal/mol
41 | GTGAACCGAAAGGTACAC (((.(((....))).))) | 54.3 °C | -35.7 kcal/mol
42 | GCGTCGTTACGC ((((....)))) | 52.6 °C | -21.8 kcal/mol
43 | GTAGGGGGAAACCCTTAC (((.(((....))).))) | 42 °C | -17.4 kcal/mol
44 | GCTGGAGGAAACTTCAGC ((((.((....)).)))) | 50 °C | -40.8 kcal/mol
45 | GGATACGAAAGTAGTCC ((((((....))).))) | 40.4 °C | -20.6 kcal/mol
46 | GATCGAAGTCTCGATC ((((((....)))))) | 49.2 °C | -35.1 kcal/mol
47 | CCAGGGAAACCTGG (((((....))))) | 53 °C | -20.6 kcal/mol
48 | GAACCCGGAAACGGGTCC (.(((((....))))).) | 45.4 °C | -11.2 kcal/mol

Row | Sequence | Tm [1] | folding enthalpy [2]
49 | GTACCGGGAAACCGACAC ((..(((....)))..)) | 22.9 °C | -8.42 kcal/mol
50 | GATCGGTAACCCGATC ((((((....)))))) | 54.3 °C | -32.7 kcal/mol
51 | GTAGCTGGAAACAACTAC ((((.((....)).)))) | 35.9 °C | -27.2 kcal/mol
52 | CTCACGAAAGTGAG (((((....))))) | 61 °C | -22.2 kcal/mol
53 | GATCGATGTTTCGATC ((((((....)))))) | 53.5 °C | -43 kcal/mol
54 | GCGCGAACGAAAGTTCGC (((..(((....)))))) | 68.4 °C | -6.27 kcal/mol
55 | GTCGAACGAAAGTTGAC (((.(((....)))))) | 46.3 °C | -23.4 kcal/mol
56 | GATCAGCACCTGATC ((((((...)))))) | 48.3 °C | -31.1 kcal/mol
57 | GGACAGGGAAACCTGTTC (.(((((....))))).) | 50 °C | -22.9 kcal/mol
58 | GCGTGCGGAAACGCGTGC ((..(((....)))..)) | 53.5 °C | -27.6 kcal/mol
59 | CGAGGCCGGAAACGGTCG (((..(((....)))))) | 48.5 °C | -19.7 kcal/mol
60 | GGAGTAGGAAACTGCTTC (.((.((....)).)).) | 41.4 °C | -32.7 kcal/mol
61 | GGACGGGCGAAAGCCTCC (((..(((....)))))) | 33.7 °C | -10.5 kcal/mol
62 | GATCTTGCACAAGATC ((((((....)))))) | 50.8 °C | -33.4 kcal/mol
63 | GCGGTCGAAAGACACCGC ((((((....)))..))) | 53.3 °C | -24.4 kcal/mol
64 | GCAAGGGAAACCTTGC ((((((....)))))) | 60.1 °C | -37.9 kcal/mol
65 | GATCTGATCCCAGATC ((((((....)))))) | 47 °C | -27.2 kcal/mol
66 | GGTCTAGGAAACTAGGCC ((.((((....)))).)) | 51.1 °C | -46.1 kcal/mol
67 | GCGTCCATACGC ((((....)))) | 52.7 °C | -23.3 kcal/mol
68 | GTGGGCTCGAAAGAGCAC (((..(((....)))))) | 65.5 °C | -26 kcal/mol
69 | GAAGCCGGAAACGGTTTC (((.(((....))).))) | 49.9 °C | -40.2 kcal/mol
70 | GACCGTACGAAAGTAGTC (((..(((....)))))) | 26.5 °C | -13.1 kcal/mol
71 | GATCCGCATTCGGATC ((((((....)))))) | 59.8 °C | -36.1 kcal/mol
72 | GATCCTTCCAAGGATC ((((((....)))))) | 55.3 °C | -47 kcal/mol

Row | Sequence | Tm [1] | folding enthalpy [2]
73 | GATCGGATCCCCGATC ((((((....)))))) | 54 °C | -41.4 kcal/mol
74 | GCAGGCACGAAAGTGTGC (((..(((....)))))) | 39.1 °C | -14.9 kcal/mol
75 | GATCTTTATGAAGATC ((((((....)))))) | 44.9 °C | -36.5 kcal/mol
76 | CATATGAAAATATG (((((....))))) | 32.2 °C | -11.8 kcal/mol
77 | GTACATGAAAATGTAC ((((((....)))))) | 51.2 °C | -33.9 kcal/mol
78 | GATCCAGGACTGGATC ((((((....)))))) | 56.2 °C | -41.1 kcal/mol
79 | GATCACCCTAGTGATC ((((((....)))))) | 58.9 °C | -38.9 kcal/mol
80 | GCATGTGGAAACACACGC ((.((((....)))).)) | 46 °C | -25.8 kcal/mol
81 | GATCTACAATAGATC ((((((...)))))) | 36.7 °C | -18.8 kcal/mol
82 | GCGACCGAAAGGTCCCGC ((((((....)))..))) | 42.1 °C | -13.3 kcal/mol
83 | GCACAGCGAAAGCTCAGC ((..(((....)))..)) | 33.9 °C | -10.5 kcal/mol
84 | GTGGTAGGAAACTACTGC (..((((....))))..) | 36.1 °C | -18.2 kcal/mol
85 | GGAGGGGGAAACCCCCCC ((.((((....)))).)) | 50.9 °C | -14.9 kcal/mol
86 | GAACTCCCGAAAGGGTTC (((..(((....)))))) | 31.7 °C | -12.6 kcal/mol
87 | GTTCTGAAAAGAAC (((((....))))) | 47 °C | -27.5 kcal/mol
88 | GAAACCGAAAGGTGTTC ((((((....))).))) | 36.5 °C | -13 kcal/mol
89 | GGGGGTACGAAAGTACCC (((..(((....)))))) | 63.4 °C | -8.56 kcal/mol
90 | GATCCTGCCAAGGATC ((((((....)))))) | 65.6 °C | -38.6 kcal/mol
91 | GCAGGGACGAAAGTCTGC (((..(((....)))))) | 47.9 °C | -23 kcal/mol
92 | GTCGCAGGAAACTACGAC ((((.((....)).)))) | 46.3 °C | -32.1 kcal/mol
93 | GGCATCTCGAAAGAGGCC (((..(((....)))))) | 51.2 °C | -26.6 kcal/mol
